Assay results: ChEMBL document CHEMBL1153304, “2,4-Diaminopyridine delta-opioid receptor agonists and their associated hERG pharmacology” (Bioorg Med Chem Lett, 2009)
Calls of active or inactive are those of the source. The calls are words filed in the database; no cut-off is given here.

Columns and labels:
[1] = Metabolic stability in human liver microsomes assessed as intrinsic clearance; type: ADME, Microsome
[2] = biological target: T1, Delta-type opioid receptor (Homo sapiens, UniProt P41143); assay: Agonist activity at delta opioid receptor expressed in CHO cells assessed as inhibition of forskolin-stimulated cAMP production by ALPHAscreen assay; type: functional, cell-based
Summary of the method: (§1)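 CHO cells stably expressing a Flp-In delta opioid receptor construct, grown in DMEM/F12 with 2 mM L-glutamine, 500 µg/ml hygromycin and 10% heat-inactivated FBS. Cells resuspended at 8000 cells/well in HEPES pH 7.4/HBSS buffer with 0.1% BSA, 10 mM MgCl2 and 0.5 mM IBMX. Forskolin 20 µM final, 30 min. cAMP read by ALPHAscreen with biotin-cAMP competition after overnight incubation. EC50 from percentage agonist activity.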

[3] = Selectivity for human recombinant DOR over mu opioid receptor
[4] = biological target: Voltage-gated inwardly rectifying potassium channel KCNH2 (Homo sapiens, UniProt Q12809); assay: Inhibition of human ERG
[5] = species on record: Canis familiaris; assay: Effect on QTC prolongation in Beagle dog at 291 nM free plasma concentration; type: functional, organism-based; settings: Canis lupus familiaris
[6] = species on record: Rattus norvegicus; assay: Inhibition of neuropathic pain in rat electromyography model; type: functional
Summary of the method: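 Rat electromyography (EMG) pain model. Agonist given by infusion protocol (bolus + continuous infusion) at 76 µg/kg + 72 µg/kg/hr, 240 µg/kg + 290 µg/kg/hr, or 660 µg/kg + 920 µg/kg/hr to reach target plasma levels. Mean free plasma concentration measured at each dose. Read-out: EMG response inhibition relative to control animals.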

[7] = Clearance in rat; settings: in vivo
[8] = biological target: Mu-type opioid receptor (Homo sapiens, UniProt P35372); assay: Agonist activity at mu opioid receptor; type: functional
[9] = biological target: T1, Delta-type opioid receptor; assay: Agonist activity at human recombinant delta opioid receptor expressed in CHO cells assessed as inhibition of forskolin-stimulated cAMP production by ALPHAscreen assay relative to BW373U86; type: functional, cell-based; summary of the method: as §1

Sequence of Voltage-gated inwardly rectifying potassium channel KCNH2 (Q12809 whole entry): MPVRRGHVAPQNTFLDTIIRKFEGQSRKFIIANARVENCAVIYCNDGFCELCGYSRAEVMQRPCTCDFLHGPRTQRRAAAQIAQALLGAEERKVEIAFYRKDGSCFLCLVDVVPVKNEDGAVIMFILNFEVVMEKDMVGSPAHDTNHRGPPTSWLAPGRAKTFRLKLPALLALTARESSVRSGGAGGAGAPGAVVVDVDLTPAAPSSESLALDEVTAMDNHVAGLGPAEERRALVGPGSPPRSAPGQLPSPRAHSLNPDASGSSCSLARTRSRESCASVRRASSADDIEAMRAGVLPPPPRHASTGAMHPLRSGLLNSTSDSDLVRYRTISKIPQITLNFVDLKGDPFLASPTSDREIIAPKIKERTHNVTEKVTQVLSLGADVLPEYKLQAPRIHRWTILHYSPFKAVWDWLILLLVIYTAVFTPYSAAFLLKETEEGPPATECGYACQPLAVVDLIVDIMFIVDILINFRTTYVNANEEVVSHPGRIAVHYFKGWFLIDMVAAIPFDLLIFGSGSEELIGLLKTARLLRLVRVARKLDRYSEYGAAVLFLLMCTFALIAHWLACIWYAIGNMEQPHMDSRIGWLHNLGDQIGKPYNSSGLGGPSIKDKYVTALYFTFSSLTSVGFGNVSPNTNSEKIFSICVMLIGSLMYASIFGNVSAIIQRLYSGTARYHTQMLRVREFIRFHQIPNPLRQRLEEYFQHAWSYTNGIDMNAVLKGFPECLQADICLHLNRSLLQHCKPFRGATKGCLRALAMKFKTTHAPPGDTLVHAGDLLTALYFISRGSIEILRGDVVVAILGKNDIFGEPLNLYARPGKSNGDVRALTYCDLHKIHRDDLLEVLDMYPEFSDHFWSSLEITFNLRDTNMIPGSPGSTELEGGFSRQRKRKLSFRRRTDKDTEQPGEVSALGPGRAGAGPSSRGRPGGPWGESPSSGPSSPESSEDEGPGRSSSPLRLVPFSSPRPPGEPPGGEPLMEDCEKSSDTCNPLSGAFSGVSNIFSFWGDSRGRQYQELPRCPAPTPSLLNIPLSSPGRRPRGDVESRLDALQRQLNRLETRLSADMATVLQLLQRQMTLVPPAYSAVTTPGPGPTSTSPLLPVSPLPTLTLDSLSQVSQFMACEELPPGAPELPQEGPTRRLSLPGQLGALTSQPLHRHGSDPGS
T1 sequence (P41143 whole entry): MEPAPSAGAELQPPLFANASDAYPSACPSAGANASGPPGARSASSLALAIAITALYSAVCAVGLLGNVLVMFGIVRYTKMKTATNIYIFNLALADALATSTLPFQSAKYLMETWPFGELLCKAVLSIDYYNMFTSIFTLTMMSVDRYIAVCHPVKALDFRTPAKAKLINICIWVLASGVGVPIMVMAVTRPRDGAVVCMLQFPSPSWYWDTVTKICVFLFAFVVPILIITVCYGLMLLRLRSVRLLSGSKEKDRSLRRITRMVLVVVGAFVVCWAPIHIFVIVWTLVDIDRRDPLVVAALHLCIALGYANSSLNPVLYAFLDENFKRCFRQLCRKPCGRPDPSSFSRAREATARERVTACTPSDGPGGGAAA
Sequence of Mu-type opioid receptor (P35372 whole entry): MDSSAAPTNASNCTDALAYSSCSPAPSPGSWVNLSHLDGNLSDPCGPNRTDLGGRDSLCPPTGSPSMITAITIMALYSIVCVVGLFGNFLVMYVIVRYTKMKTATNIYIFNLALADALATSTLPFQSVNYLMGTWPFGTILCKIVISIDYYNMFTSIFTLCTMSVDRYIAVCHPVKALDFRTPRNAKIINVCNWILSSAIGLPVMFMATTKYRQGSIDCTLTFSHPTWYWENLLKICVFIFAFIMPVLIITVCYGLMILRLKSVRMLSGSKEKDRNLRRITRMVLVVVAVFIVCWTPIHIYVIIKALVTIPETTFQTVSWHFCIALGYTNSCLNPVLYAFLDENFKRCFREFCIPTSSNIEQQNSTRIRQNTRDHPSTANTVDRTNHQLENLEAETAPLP

SMILES	microsomal CLint [1] [µL/min/mg]	EC50 [2] [µM]	fold change (FC) [3]	Ki [4] [µM]	further results
Nc1ccnc(N2CCC(N(C(=O)C3CC3)c3ccccn3)CC2)c1	< 7				
CCN(CC)C(=O)[C@H]1OC2(CCN(c3cc(N)ccn3)CC2)c2ccccc21	13	0.012	50	> 10	
Nc1ccnc(N2CCC(N(C(=O)C3CCCCC3)c3ccccn3)CC2)c1	80				
Nc1ccnc(N2CCC(NC(=O)c3ccccn3)(c3ccccc3)CC2)c1	14	0.06	50	0.548	
Nc1ccnc(N2CCC(C(=O)N3CCc4ccccc4C3)(c3ccccc3)CC2)c1	46	0.013	50		
CN(C)C(=O)[C@H]1CC2(CCN(c3cc(N)ccn3)CC2)c2ccccc21	< 7	0.027	50		Activity [5]: Active; inhibition (INH) [6]: 60%; clearance [7]: > 4.2 L/h/kg
Nc1ccnc(N2CCC(n3c(=O)n(-c4ccccc4)c4cccnc43)CC2)c1	19			0.903	
Nc1ccnc(N2CCC3(CC2)OCc2ccccc23)c1		0.308	50		
COc1ccc(C(=O)NC2(c3ccccc3)CCN(c3cc(N)ccn3)CC2)c(OC)c1	43	0.014	50		
Nc1ccnc(N2CCC(n3c(=O)n(CC4CC4)c4cccnc43)CC2)c1	13			0.746	
COc1cccc(C2(C)CN(c3cc(N)ccn3)C2)c1		0.846	2	1.84	
COc1ccc(C(=O)NC2(c3ccccc3)CCN(c3cc(N)ccn3)CC2)cc1Cl	69	0.059	50	0.343	
COc1ccc(CNC(=O)C2(c3ccccc3)CCN(c3cc(N)ccn3)CC2)cc1	40	0.017	50		
CC(=O)C1(c2ccccc2)CCN(c2cc(N)ccn2)CC1	< 7	0.263	50		EC50 [8]: > 10 µM; Emax [9]: 100%
CCOC(=O)N1CCN(C(=O)C2(c3ccccc3)CCN(c3cc(N)ccn3)CC2)CC1	62	0.024	17		
COc1ccc(-n2c(=O)n(C3CCN(c4cc(N)ccn4)CC3)c3ncccc32)cc1	23			0.865	
COc1ccc(C(=O)N(c2cc(C)ccn2)C2CCN(c3cc(N)ccn3)CC2)cc1	12				
Nc1ccnc(N2CCC3(CC2)OC(c2ccccc2)c2ccccc23)c1 (stereo unspecified)	10	0.059	50	0.018	
Nc1ccnc(N2CCC(NC(=O)[C@@H]3CCCO3)(c3ccccc3)CC2)c1	13	0.171	50		
Nc1ccnc(N2CCC(C(=O)Nc3ccc4ccccc4n3)(c3ccccc3)CC2)c1	22	0.005			
COc1cccc(C(=O)N(c2ccccn2)C2CCN(c3cc(N)ccn3)CC2)c1	17			9.69	
Nc1ccnc(N2CCC(n3c(=O)n(Cc4ccccc4)c4cccnc43)CC2)c1	20				
